ChEMBL document CHEMBL4715801, “Discovery of Mycobacterium tuberculosis InhA Inhibitors by Binding Sites Comparison and Ligands Prediction” (J Med Chem, 2016)

Experiments:
[1] = Inhibition of Mycobacterium tuberculosis InhA assessed as effect on NADH oxidation incubated for 10 mins by spectrophotometry
[2] = Inhibition of Mycobacterium tuberculosis InhA assessed as residual enzyme activity by measuring NADH oxidation at 100 uM incubated for 10 mins by spectrophotometry
[3] = Mixed type inhibition of Mycobacterium tuberculosis InhA assessed as effect on NADH oxidation incubated for 10 mins by spectrophotometry
Summary of the method: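 Inhibition type and Ki were taken from the continuous spectrophotometric InhA assay. DD-CoA was the substrate, and its Km was determined alongside.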

With `COc1ccc(-c2[nH]c3ccccc3c2CCC(=O)Nc2ncccc2C)cc1` the IC50 [1] was 14 µM and the Activity [2] was > 50%.
In the case of `Cc1c(CN(C)C(=O)/C=C/c2cnc3c(c2)CCC(=O)N3)c2ccccc2n1C`, the Activity [2] is reported as > 50%.
For `Oc1cc(Cl)ccc1Oc1ccc(Cl)cc1Cl`, the Activity [2] was > 50%.
For `Cc1cc2ncn(Cc3ccc(Cl)c(Cl)c3)c2cc1C`, the IC50 [1] was 10 µM, the Activity [2] was > 50% and the Ki [3] was 4 µM.
